Bioassay records from PubChem.
An excerpt weighted towards active compounds, which were near 1.3% of everything screened.
PP5 inh = PP5 (human) phosphatase inhibition. P53041. purified PP5c, OMFP substrate fluorescence. inhibition, % at 6.7 µM. actives 0.18% (n = 320,000);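 active means inhibition above the campaign's mean inhibition across all tested compounds plus 3 SD, cut at about 9.5% in these data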
Target sequence (P53041 whole entry, looked up): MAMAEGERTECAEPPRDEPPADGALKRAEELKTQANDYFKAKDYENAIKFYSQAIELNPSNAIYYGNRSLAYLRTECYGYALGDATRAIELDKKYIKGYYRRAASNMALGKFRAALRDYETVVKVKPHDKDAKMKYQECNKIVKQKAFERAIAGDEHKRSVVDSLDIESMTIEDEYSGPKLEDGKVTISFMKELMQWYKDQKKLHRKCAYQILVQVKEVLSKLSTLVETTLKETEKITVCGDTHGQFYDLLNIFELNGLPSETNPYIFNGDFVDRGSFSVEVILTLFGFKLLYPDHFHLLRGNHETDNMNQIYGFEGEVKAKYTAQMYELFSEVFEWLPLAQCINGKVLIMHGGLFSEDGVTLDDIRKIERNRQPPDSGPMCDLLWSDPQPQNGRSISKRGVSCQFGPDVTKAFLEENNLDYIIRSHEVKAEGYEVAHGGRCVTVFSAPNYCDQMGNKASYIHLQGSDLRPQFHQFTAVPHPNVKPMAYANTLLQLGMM
NR2E3 ag-1 = agonists of human nuclear receptor NR2E3; actives 0.12% (n = 320,000); inhibition of corepressor binding, % at 4.78 µM; Q9Y5X4; GST-NR2E3/biotin-RetCOR TR-FRET, 1536-well;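 active means percent inhibition above the cutoff of mean plus 3 SD of all tested compounds, set per screening campaign, cut at about 20% in these data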
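Material: NR2E3–RetCOR corepressor complex / Amount: 1.35 nM GST-NR2E3 / Medium: Tris pH 7.5 / Compound: single nominal compound dose of 4.8 µM / Incubation: 5 h at 4 °C / Technique: TR-FRET, Eu(K)-anti-GST donor, streptavidin-D2 acceptor, ex 340, em 617/671 nm / Read-out basis: percent loss of FRET ratio relative to control wells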
PP1 inh = blocks human PP1-alpha phosphatase, a PP5 counter-screen; P62136; purified PP1alpha, OMFP fluorescence; inhibition, % at 6.7 µM; actives 0.9% (n = 320,000);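 active means inhibition above the mean inhibition of all tested compounds plus 3 SD, computed separately for each screening campaign, cut at about 15% in these data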
NR2E3 ag-2 = human photoreceptor-specific nuclear receptor agonism | Q9Y5X4 | CHO-S Gal4-NCOR/VP16-NR2E3 two-hybrid, luciferase | inhibition of corepressor binding, % at 3.98 µM | actives 0.35% (n = 360,000);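 active means inhibition above the mean of all tested compounds plus 3 SD, cut at about 70% in these data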;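 further: higher means lower luciferase signal from less NR2E3 corepressor binding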
PP1 inh confirm = confirmation of human PP1 phosphatase inhibitors. actives 52% (n = 1,900). AID 2358. purified PP1alpha, OMFP substrate fluorescence. shares compounds with PP1 inh. inhibition, % at 6.7 µM;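 active means mean PP1 inhibition above a set limit taken from the earlier primary screen, cut at about 15% in these data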
PP5 counter = PP5 phosphatase inhibition, counter-screen for PP1 inhibitors; shares compounds with PP1 inh; purified PP5c, OMFP fluorescence; inhibition, % at 6.7 µM; actives 4% (n = 1,900);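 active means mean PP5 inhibition over triplicate wells above about 9.5% taken from the earlier PP1 screen, limit read from the data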
A number is an active result; n = inactive; x = no result shown.

SMILES	PP5 inh	NR2E3 ag-1	PP1 inh	NR2E3 ag-2	PP1 inh confirm	PP5 counter
COc1ccc(C(=O)Nc2ccc(-c3nnn(CC(=O)NCc4ccco4)n3)cc2)cc1	n	n	20	n	24	n
Cc1ccc(C23CC4CC(CC(C(=O)NC(C)C(N)=O)(C4)C2)C3)cc1 (centres undefined)	n	n	n	n	x	x
CCN(CC)c1ccc(/C=N/NC(=O)Cc2nnc(NC(=O)Nc3ccccc3)s2)cc1	n	n	20	n	25	n
CC(C)(CC(=O)O)CC(=O)N1CCN(c2nc3ccc(Cl)cc3s2)CC1	n	n	n	n	x	x
CN(C)C(=O)c1ccc(-c2cc3onc(-c4ccccc4)c3c(=O)n2C)cc1	x	x	x	n	x	x
COc1ccc(Cn2cc(CN3CC(N4CC=CC4)CS3(=O)=O)nn2)cc1 (centres undefined)	x	x	x	n	x	x
COc1ccc(C(=O)Nc2cccc(/C=C(\CCC(=O)O)c3nc4ccccc4s3)c2)cc1	n	n	22.5	n	n	n
O=C(CCN1C(=O)/C(=C\c2ccccc2)SC1=S)Nc1ccc(C(=O)O)cc1	n	n	20	n	n	n
CC(=O)c1ccccn1	n	n	n	n	x	x
O=C(Cc1cccc2ccccc12)N/N=C/c1ccc2cccc(O)c2n1	n	n	25	n	21	n
Cc1cccc(CSc2nc3ccccc3c(=O)n2C)c1	n	n	n	n	x	x
CC(CCc1ccco1)NC(=O)CCc1nnc2ccc(NCc3ccccc3Cl)nn12 (centres undefined)	n	n	n	n	x	x
Cc1ccc(S(=O)(=O)N2CCN(C(=O)COC(=O)COc3cccc(C(F)(F)F)c3)CC2)c(C)c1	x	x	x	n	x	x
COc1ccccc1CNC(=O)C(NS(=O)(=O)c1ccc2c(c1)oc(=O)n2C)C(C)C (centres undefined)	n	n	27	n	n	n
CCN(CC)S(=O)(=O)c1ccc(C(=O)Nc2nnc(-c3ccco3)o2)cc1	n	n	n	n	x	x
O=C(N=Nc1c(O)[nH]c2ccccc12)c1cc(-c2cccs2)[nH]n1	n	n	18	n	24	n
C/C(=N\NC(=O)c1nnn(-c2nonc2N)c1CN1CCC(C)CC1)c1ccc(Br)cc1	x	x	x	n	x	x
CC(C)CNC(=O)C1CCN(c2ccc(S(=O)(=O)N3CCOCC3)cc2Cl)CC1	n	n	27.5	n	n	n
C#CCOCCOCCOCCNc1nc(N2CCN(C(=O)CCCCCCCCCCNC(=O)[C@H](CCCCN)n3cc(CCO)nn3)CC2)nc(N2CCN(C(=O)CCCCCCCCCCNC(=O)[C@H](CCCN=C(N)N)n3cc(C[C@@H](C)CC)nn3)CC2)n1	n	n	45	n	44	n
COc1ccc2nc3cc(Cl)ccc3c(Nc3cc(C(C)C)c(O)cc3C)c2c1	n	n	29	n	n	n
COc1ccc(F)cc1-c1cc(NC=O)c2ncc(-c3cccc(C(F)(F)F)c3)n2c1	x	x	x	n	x	x
N#Cc1c(-c2cccnc2)cc(-c2ccccc2)nc1N	n	n	n	n	x	x
N#Cc1c(-c2ccco2)nc(SCC(=O)Nc2ccc(S(N)(=O)=O)cc2)[nH]c1=O	n	n	n	x	x	x
O=C(Nc1nc(-c2nc3ccccc3s2)cs1)c1ccco1	n	n	23	n	26	n
COCc1cc(=O)n2[nH]cc(-c3ccsc3)c2n1	n	n	n	n	x	x
SMILES	PP5 inh	NR2E3 ag-1	PP1 inh	NR2E3 ag-2	PP1 inh confirm	PP5 counter
O=[N+]([O-])c1cc(CN2CCN(c3cccc(C(F)(F)F)c3)CC2)c2cccnc2c1O	n	n	18	x	24	n
CSc1ncccc1C(=O)OCC(=O)N1CCc2ccccc21	x	x	x	n	x	x
Cc1c(/C=N/Nc2nc3ccccc3[nH]2)c2ccccc2n1C	n	n	n	n	x	x
COc1ccccc1C(=O)NCCC(=O)NCC1COc2ccccc2O1 (centres undefined)	n	n	n	n	x	x
CCc1nnc(NS(=O)(=O)c2ccc(NC(=S)NC(=O)/C=C/c3ccc(C(C)C)cc3)cc2)s1	n	n	26	n	32	n
O=C1NC(Cc2ccc(O)cc2)c2nc3ccc(Br)cc3c(=O)n2-c2ncccc21 (centres undefined)	x	x	x	n	x	x
Cc1cc(N2CCCC2)ccc1/C=N/n1cnnc1	n	n	18	n	n	n
COc1cccc(C2c3c(-c4cc(Cl)c(C)cc4O)n[nH]c3C(=O)N2Cc2cccnc2)c1 (centres undefined)	n	n	19	n	n	n
Fc1cccc(CSc2ccc3nnc(-c4ccccn4)n3n2)c1	n	n	18	n	n	n
COC(=O)c1cn(-c2nc3ccccc3s2)nn1	x	x	x	n	x	x
CCCn1c(SC(C)C(=O)NC2CCCC2)n[nH]c1=O (centres undefined)	x	x	x	n	x	x
Cc1cccc(N2CC(C(=O)Nc3nnc(SCC(=O)Nc4cc(C)on4)s3)CC2=O)c1 (centres undefined)	n	n	27	n	27	n
CCCC(=O)NC(c1cccs1)c1cc(Cl)c2cccnc2c1O (centres undefined)	n	n	26.5	n	23.2	n
COc1ccccc1NC(=O)CSc1nc(N)c(C#N)cc1C#N	n	n	n	n	x	x
O=C(/C=C/c1ccccc1)NCCc1ccccc1	n	n	35.3	n	n	n
COc1ccccc1NC(=O)CSc1sc2c(O)cc(=O)[nH]c2c1C#N	n	n	20	n	n	n
CCN(CC)Cc1cc2[nH]c3c4ccc(Cl)cc4ncc3c2cc1OC	x	x	x	n	x	x
CCOC(=O)C1(C)CCCN(C(=O)c2cc(F)ccc2C)C1 (centres undefined)	x	x	x	n	x	x
COc1ccccc1/C=C/C=N/n1c(-c2cc(-c3ccccc3)n[nH]2)n[nH]c1=S	n	n	22	n	27	n
Cc1ccc(C2=Nc3ccccc3N=C(c3ccco3)C2)c(O)c1	n	n	n	n	x	x
Cc1cccc(NC(=O)CN2C(=O)N/C(=C/c3cc(C)n(-c4ccncc4)c3C)C2=O)c1	n	n	19	n	n	n
C/C(CC(=O)Nc1cccc(C(F)(F)F)c1)=N\NC(=O)C1CCCCC1	n	n	n	n	x	x
